# T1: YchF (YchFE.coli) (Escherichia coli, UniProt P0ABU2)
# T1 sequence (P0ABU2 1-363): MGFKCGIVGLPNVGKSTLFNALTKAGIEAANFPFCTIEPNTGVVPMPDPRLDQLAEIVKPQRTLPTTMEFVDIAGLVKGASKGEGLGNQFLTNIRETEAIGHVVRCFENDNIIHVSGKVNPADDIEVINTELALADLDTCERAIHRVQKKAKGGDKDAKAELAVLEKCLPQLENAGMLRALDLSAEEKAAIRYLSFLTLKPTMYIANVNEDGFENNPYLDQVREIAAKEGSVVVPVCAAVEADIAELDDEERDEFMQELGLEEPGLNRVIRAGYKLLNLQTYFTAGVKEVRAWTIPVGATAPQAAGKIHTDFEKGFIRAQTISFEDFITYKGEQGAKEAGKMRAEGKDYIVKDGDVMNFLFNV
# Tests used:
# YchF (YchFE.coli) = target: T1, YchF (YchFE.coli); assay: equilibrium titration, intrinsic tryptophan fluorescence; assay type: binding
# How it was run: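 Purified E. coli YchF in TAKM7 (50 mM Tris-Cl 7.5, 70 mM NH4Cl, 30 mM KCl, 7 mM MgCl2) titrated with nucleotides. Intrinsic fluorescence recorded in a stirred quartz cuvette: excitation 280 nm (2 nm slit), emission 295–400 nm in 1 nm steps (5 nm slits). With triphosphates, scans started immediately without equilibration. Spectra corrected against nucleotide titration into buffer alone.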
# [1] = target: 70S ribosome from E. coli, purified (E. coli); assay: co-sedimentation
Kd (YchF (YchFE.coli)),Kd [1],stoichiometry N [1],Molecule
151 ± 38 µM,,,Nc1nc2c(ncn2[C@@H]2O[C@H](COP(=O)(O)OP(=O)(O)O)[C@@H](O)[C@H]2O)c(=O)[nH]1 [GDP]
9 ± 8 µM,,,Nc1ncnc2c1ncn2[C@@H]1O[C@H](COP(=O)(O)OP(=O)(O)NP(=O)(O)O)[C@@H](O)[C@H]1O [ADPNP]
14 ± 5 µM,,,Nc1ncnc2c1ncn2[C@@H]1O[C@H](COP(=O)(O)OP(=O)(O)O)[C@@H](O)[C@H]1O [ADP]
206 ± 5 µM,,,Nc1nc2c(ncn2[C@@H]2O[C@H](COP(=O)(O)OP(=O)(O)OP(=O)(O)O)[C@@H](O)[C@H]2O)c(=O)[nH]1 [GTP]
,3.3 µM,0.3 YchF per 70S,N-terminally His-tagged YchF from Escherichia coli (enzyme) MGFKCGIVGLPNVGKSTLFNALTKAGIEAANFPFCTIEPNTGVVPMPDPRLDQLAEIVKPQRTLPTTMEFVDIAGLVKGASKGEGLGNQFLTNIRETEAIGHVVRCFENDNIIHVSGKVNPADDIEVINTELALADLDTCERAIHRVQKKAKGGDKDAKAELAVLEKCLPQLENAGMLRALDLSAEEKAAIRYLSFLTLKPTMYIANVNEDGFENNPYLDQVREIAAKEGSVVVPVCAAVEADIAELDDEERDEFMQELGLEEPGLNRVIRAGYKLLNLQTYFTAGVKEVRAWTIPVGATAPQAAGKIHTDFEKGFIRAQTISFEDFITYKGEQGAKEAGKMRAEGKDYIVKDGDVMNFLFNV

# Source: publication PMC3583859 (RNA Biology, 2012)
